Experimental data reported in article PMC9826232 (Chemmedchem, 2022).

Experiments:
pErk in A375 cells = experiment: HTRF assay of downstream phosphorylation, pErk in A375; assay type: cell-based; settings: Homo sapiens, A-375, read-out: pErk IC50
tAkt in A375 cells = experiment: HTRF assay, tAkt in A375; assay type: cell-based; settings: Homo sapiens, A-375, read-out: tAkt IC50
pErk in SNU‐1 cells = experiment: HTRF assay of downstream phosphorylation, pErk in SNU-1; assay type: cell-based; settings: Homo sapiens, SNU1, read-out: pErk IC50
Summary of the method: (§1)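 Test compound was given as a 3-fold 8-point series, top 330 μM final, 1 % DMSO, for 1 h. EGF at 3 nM final was then added for 15 min. Cells were lysed 30 min at room temperature. TR-FRET antibody detection followed after 20 h at room temperature; read-out gave IC50.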

K‐Ras(G12D) = K‐Ras(G12D) (Homo sapiens, UniProt P01116, G12D); experiment: Nucleotide exchange assay; assay type: biochemical
Summary of the method: (§2)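 SOS1 (final 30.2 nM for G12D, 4.6 nM for wild type) and GTP (1 μM final) follow. Incubated overnight at room temperature, then GDP detection reagent for 1 h. Luminescence read; IC50 from sigmoidal curves.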

tErk in A375 cells = experiment: HTRF assay, tErk in A375; assay type: cell-based; settings: Homo sapiens, A-375, read-out: tErk IC50
NCI‐H441 (G12 V) = experiment: CellTiter-Glo cell viability assay, NCI-H441; assay type: cell-based; settings: Homo sapiens, NCI-H441, 72 h, read-out: Cellular activity IC50, NCI‐H441 (G12 V)
Summary of the method: (§3)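 Cells seeded, then held 24 h at 37 °C/5 % CO2 before test compound in DMSO was added at various concentrations. Plates were incubated a further 72 h at 37 °C, 5 % CO2, humidified. Controls were DMSO vehicle and 10 μM staurosporine. CellTiter-Glo reagent was added at equal volume to the medium, then 2 min shaking and 10 min at room temperature before luminescence (ATP) reading. IC50 from dose-response fit; plates accepted only if Z' ≥0.5, from 16 control values each.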

K‐Ras wild type protein = K‐Ras wild type protein (Homo sapiens, UniProt P01116); experiment: Nucleotide exchange assay; assay type: biochemical
Summary of the method: as §2

H358 (G12 C) = experiment: CellTiter-Glo cell viability assay, H358; assay type: cell-based; settings: Homo sapiens, NCI-H358, 72 h, read-out: Cellular activity IC50, H358 (G12 C)
Summary of the method: as §3

[1] = Stability in cell culture medium; assay type: in vitro ADME; settings: for stability in cell culture medium: 24 h
HCT15 (G13D) = experiment: CellTiter-Glo cell viability assay, HCT15; assay type: cell-based; settings: Homo sapiens, HCT-15, 72 h, read-out: Cellular activity IC50, HCT15 (G13D)
Summary of the method: as §3

[2] = test system: Ras mutant tumor cell lines; experiment: Tumor cell assays, all tested cell lines; assay type: cell-based; settings: read-out: IC50 values for all tested cell lines
Summary of the method: as §3

tAkt in SNU‐1 cells = experiment: HTRF assay, tAkt in SNU-1; assay type: cell-based; settings: Homo sapiens, SNU1, read-out: tAkt IC50
Summary of the method: as §1

A549 (G12S) = experiment: CellTiter-Glo cell viability assay, A549; assay type: cell-based; settings: Homo sapiens, A549, 72 h, read-out: Cellular activity IC50, A549 (G12S)
Summary of the method: as §3

pAkt in A375 cells = experiment: HTRF assay of downstream phosphorylation, pAkt in A375; assay type: cell-based; settings: Homo sapiens, A-375, read-out: pAkt IC50
tErk in SNU‐1 cells = experiment: HTRF assay, tErk in SNU-1; assay type: cell-based; settings: Homo sapiens, SNU1, read-out: tErk IC50
Summary of the method: as §1

pAkt in SNU‐1 cells = experiment: HTRF assay of downstream phosphorylation, pAkt in SNU-1; assay type: cell-based; settings: Homo sapiens, SNU1, read-out: pAkt IC50
Summary of the method: as §1

SNU‐1 (G12D) = experiment: CellTiter-Glo cell viability assay, SNU-1; assay type: cell-based; settings: Homo sapiens, SNU1, 72 h, read-out: Cellular activity IC50, SNU‐1 (G12D)
Summary of the method: as §3

[3] = Control assay for nucleotide exchange assay; settings: 3 mM compound; percent of control
K‐Ras4B = K‐Ras4B (Homo sapiens, UniProt P01116); experiment: NMR titration experiments; assay type: binding
Summary of the method: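 GDP-bound K-Ras4B was titrated with test compound and followed by NMR chemical shift perturbation; KD derived from the titration.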

(GTP)K‐Ras4B = (GTP)K‐Ras4B (Homo sapiens, UniProt P01116); experiment: MST; assay type: binding
[4] = Stability in human plasma solution; assay type: in vitro ADME; settings: over 24 h
(GDP)K‐Ras4B = (GDP)K‐Ras4B (Homo sapiens, UniProt P01116); experiment: MST; assay type: binding
(GDP)K‐Ras4B, sequence (P01116 1-188 isoform P01116-2): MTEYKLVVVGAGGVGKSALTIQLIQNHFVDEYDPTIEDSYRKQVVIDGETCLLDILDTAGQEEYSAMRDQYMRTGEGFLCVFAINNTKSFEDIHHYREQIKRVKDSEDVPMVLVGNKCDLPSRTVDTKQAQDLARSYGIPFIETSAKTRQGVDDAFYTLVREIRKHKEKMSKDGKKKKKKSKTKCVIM

K‐Ras(G12D), sequence (P01116 1-188 isoform P01116-2 G12D): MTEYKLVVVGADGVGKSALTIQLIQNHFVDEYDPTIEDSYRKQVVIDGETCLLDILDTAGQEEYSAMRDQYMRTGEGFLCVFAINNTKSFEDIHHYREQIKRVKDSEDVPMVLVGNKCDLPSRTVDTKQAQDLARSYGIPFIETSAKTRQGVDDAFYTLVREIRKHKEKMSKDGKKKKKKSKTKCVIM
K‐Ras wild type protein, sequence (P01116 1-188 isoform P01116-2): as the sequence (P01116 1-188 isoform P01116-2) above
K‐Ras4B, sequence (P01116 1-188 isoform P01116-2): as above
(GTP)K‐Ras4B, sequence (P01116 1-188 isoform P01116-2): as above

IC50 (K‐Ras(G12D))	IC50 (K‐Ras wild type protein)	IC50 (H358 (G12 C))	IC50 (HCT15 (G13D))	IC50 (A549 (G12S))	IC50 (SNU‐1 (G12D))	SMILES	IC50 (NCI‐H441 (G12 V))	WT %CRTL (3 mM) [3]	other results
413 ± 28 µM	1040 ± 427 µM	33.7 ± 0.6 µM	17.6 ± 13.4 µM	28.7 ± 4.7 µM	23.7 ± 14.4 µM	Oc1ccc(C(=NNc2ccc(F)cc2)c2ccc(O)cc2)cc1 [7 c, 4,4′‐((2‐(4‐Fluorophenyl)hydrazinylidene)‐methylene)diphenol]	24.7 ± 8.3 µM	83%	IC50 (pErk in A375 cells): 415 µM; IC50 (tAkt in A375 cells): > 1000 µM; IC50 (pErk in SNU‐1 cells): 455 µM; IC50 (tErk in A375 cells): 491 µM; cell culture medium stability [1]: 2.2%; IC50 [2]: 20 to 30 µM; IC50 (tAkt in SNU‐1 cells): > 1000 µM; IC50 (pAkt in A375 cells): > 1000 µM; IC50 (tErk in SNU‐1 cells): > 550 µM; IC50 (pAkt in SNU‐1 cells): 95.3 µM
475 µM	1300 ± 417 µM	40.2 ± 1 µM	27.4 ± 4.5 µM	30.1 ± 9 µM	31.2 ± 6.8 µM	Oc1ccc(C(=NNc2ccc(Cl)cc2)c2ccc(O)cc2)cc1 [7 d, 4,4′‐((2‐(4‐Chlorophenyl)hydrazinylidene)‐methylene)diphenol]	29.3 ± 4.1 µM	84%	cell culture medium stability [1]: 0.4%; IC50 [2]: 20 to 30 µM
628 ± 170 µM	1070 ± 312 µM	15.1 ± 1.2 µM	12.5 ± 1.4 µM	11.9 ± 0.7 µM	16.7 ± 1.9 µM	Oc1ccc(C(=NNc2ccc(C(F)(F)F)cc2)c2ccc(O)cc2)cc1 [7 e, 4,4′‐((2‐(4‐(Trifluoromethyl)phenyl)‐hydrazinylidene)methylene)diphenol]	13.4 ± 2.7 µM	90%	IC50 (pErk in A375 cells): > 1000 µM; IC50 (tAkt in A375 cells): > 1000 µM; IC50 (pErk in SNU‐1 cells): 520 µM; IC50 (tErk in A375 cells): > 1000 µM; stability in cell culture medium [1]: completely stable; IC50 (tAkt in SNU‐1 cells): > 1000 µM; IC50 (pAkt in A375 cells): > 1000 µM; IC50 (tErk in SNU‐1 cells): > 1000 µM; IC50 (pAkt in SNU‐1 cells): 431 µM
1910 ± 98 µM	2610 ± 225 µM	–	–	67 ± 1.8 µM	71.1 ± 11.3 µM	Oc1ccc(C(=NNc2ccccn2)c2ccc(O)cc2)cc1 [7 f, 4,4′‐((2‐(Pyridin‐2‐yl)hydrazinylidene)‐methylene)diphenol]	65.8 ± 37.3 µM	98%	–
1310 ± 389 µM	1030 ± 371 µM	109 ± 3 µM	113 ± 13 µM	105 ± 2 µM	92.1 ± 12 µM	O=S(=O)(NN=C(c1ccc(O)cc1)c1ccc(O)cc1)c1ccccc1 [8 a, N′‐(bis(4‐hydroxyphenyl)methylene)benzene‐sulfonohydrazide]	157 ± 54 µM	91%	–
1290 ± 307 µM	1620 ± 565 µM	161 ± 9 µM	219 ± 43 µM	184 ± 12 µM	154 ± 30 µM	COc1ccc(S(=O)(=O)NN=C(c2ccc(O)cc2)c2ccc(O)cc2)cc1 [8 b, N′‐(bis(4‐hydroxyphenyl)methylene)‐4‐methoxybenzenesulfonohydrazide]	260 ± 45 µM	89%	–
583 ± 146 µM	1050 ± 405 µM	69.8 ± 2.4 µM	85 ± 9.2 µM	71.3 ± 6.5 µM	81 ± 26.3 µM	O=S(=O)(NN=C(c1ccc(O)cc1)c1ccc(O)cc1)c1ccc(Cl)cc1 [8 c, N′‐(bis(4‐hydroxyphenyl)methylene)‐4‐chlorobenzenesulfonohydrazide]	102 ± 16 µM	91%	IC50 (pErk in A375 cells): 203 µM; IC50 (tAkt in A375 cells): > 1000 µM; IC50 (pErk in SNU‐1 cells): 240 µM; IC50 (tErk in A375 cells): 255 µM; IC50 (tAkt in SNU‐1 cells): 586 µM; IC50 (pAkt in A375 cells): > 1000 µM; IC50 (tErk in SNU‐1 cells): > 875 µM; IC50 (pAkt in SNU‐1 cells): 96.6 µM
850 ± 120 µM	2220 ± 519 µM	82.8 ± 8.4 µM	96.6 ± 14.5 µM	91.8 ± 7.4 µM	88.7 ± 23.9 µM	O=S(=O)(NN=C(c1ccc(O)cc1)c1ccc(O)cc1)c1ccc(Br)cc1 [8 d, N′‐(bis(4‐hydroxyphenyl)methylene)‐4‐bromobenzenesulfonohydrazide]	105 ± 8 µM	93%	–
255 µM	298 ± 196 µM	49.2 ± 0.9 µM	51.1 ± 1.2 µM	49.8 ± 2.1 µM	46.8 ± 1.7 µM	O=[N+]([O-])c1ccc(S(=O)(=O)NN=C(c2ccc(O)cc2)c2ccc(O)cc2)cc1 [8 e, N′‐(bis(4‐hydroxyphenyl)methylene)‐4‐nitrobenzenesulfonohydrazide]	58.4 ± 6.9 µM	–	–
858 ± 55 µM	1650 ± 731 µM	104 ± 3 µM	112 ± 10 µM	111 ± 10 µM	110 ± 24 µM	O=S(=O)(NN=C(c1ccc(O)cc1)c1ccc(O)cc1)c1ccc(OC(F)(F)F)cc1 [8 f, N′‐(bis(4‐hydroxyphenyl)methylene)‐4‐(trifluoromethoxy)benzenesulfonohydrazide]	179 ± 43 µM	92%	–
> 3000 µM	1500 ± 572 µM	> 30 µM	> 30 µM	> 30 µM	> 30 µM	N#Cc1ccc(S(=O)(=O)NN=C(c2ccc(O)cc2)c2ccc(O)cc2)cc1 [8 g, N′‐(bis(4‐hydroxyphenyl)methylene)‐4‐cyanobenzenesulfonohydrazide]	> 30 µM	86%	–
1210 ± 116 µM	1330 ± 104 µM	–	–	> 300 µM	187 ± 19 µM	O=C(c1ccc(O)cc1)c1ccc(O)cc1 [compound 9, 4,4’‐Dihydroxybenzophenone, reference compound]	> 300 µM	–	Kd (K‐Ras4B): 9100 ± 3900 µM
> 3000 µM	> 3000 µM	–	–	112 ± 3 µM	173 ± 1 µM	O=C(NN=C(c1ccc(O)cc1)c1ccc(O)cc1)c1ccccc1 [compound 10, N′‐(Bis(4‐hydroxyphenyl)methylene)‐benzohydrazide]	158 ± 3 µM	93%	–
431 ± 22 µM	1330 ± 343 µM	58.6 ± 0.5 µM	43.9 ± 1.8 µM	54.3 ± 3.6 µM	41.7 ± 4.2 µM	Oc1ccc(C(=NOCc2ccccc2)c2ccc(O)cc2)cc1 [compound 11, Bis(4‐hydroxyphenyl)methanone‐O‐benzyl oxime]	62.2 ± 4.8 µM	98%	IC50 (pErk in A375 cells): 48.8 µM; IC50 (tAkt in A375 cells): 749 µM; Kd ((GTP)K‐Ras4B): 602 µM; IC50 (pErk in SNU‐1 cells): 218 µM; IC50 (tErk in A375 cells): 77.2 µM; stability in human plasma solution [4]: 92%; stability in cell culture medium [1]: completely stable; Kd ((GDP)K‐Ras4B): 89 µM; IC50 (tAkt in SNU‐1 cells): 475 µM; IC50 (pAkt in A375 cells): > 1000 µM; IC50 (tErk in SNU‐1 cells): > 1000 µM; IC50 (pAkt in SNU‐1 cells): 47.7 µM
340 ± 72 µM	1100 ± 381 µM	37.7 ± 1.3 µM	37.7 ± 0.4 µM	45.3 ± 1.5 µM	34.5 ± 2.1 µM	O=C(c1nc2cccc(O)c2[nH]1)c1cc2cccc(O)c2o1 [compound 12, (7‐Hydroxy‐1H‐benzimidazol‐2‐yl)‐(7‐hydroxybenzofuran‐2‐yl)methanon]	47.4 ± 3 µM	75%	Kd ((GTP)K‐Ras4B): 34 µM; Kd ((GDP)K‐Ras4B): 59 µM; Kd (K‐Ras4B): 500 ± 100 µM; fold stronger binding to K‐Ras4B than DHBP (K‐Ras4B; NMR titration KD ratio versus DHBP): 18 fold
409 ± 32 µM	334 ± 5 µM	–	–	–	52.7 ± 0.3 µM	O=C(c1nc2cc(O)ccc2[nH]1)c1cc2cccc(O)c2o1 [compound 13, (5‐Hydroxy‐1H‐benzo[d]imidazol‐2‐yl)(7‐hydroxybenzofuran‐ 2‐yl)methanone]	54.5 ± 0.2 µM	–	–
